Experimental data pooled from the literature.
Each line is one published result; the experiments were not run side by side.

Structure (SMILES)	target or system	test	system	setting	endpoint	value
Cl.Cl.O=C(CCN1CCCCC1)c1ccc(-c2ccc(C(=O)CCN3CCCCC3)cc2)cc1			Sprague-Dawley rat, plasma	oral, 25 mg/kg	half-life	6.05 h
N#Cc1ccc(NC(=S)NN=Cc2ccccc2)cc1	CRFK	cell growth or viability, MTS			CC50	> 100 µg/mL
CC[C@@]1(O)C(=O)OCc2c1cc1n(c2=O)Cc2cc3ccccc3nc2-1	MDCK		Caco-2	100 µM, 105 min, pH 7.4	Papp B→A	10 ×10⁻⁶ cm/s
COC(=O)C(NC(=O)c1cn(CCCCCF)c2ccccc12)C(C)(C)C (stereo not drawn)			male Sprague-Dawley rat, plasma	subcutaneous, 200 µg/kg	half-life	17.1 h
N#Cc1ccc(NC(=S)NN=Cc2ccc(F)cc2)cc1	CRFK	cell growth or viability, MTS			CC50	> 100 µg/mL
COC(=O)[C@H]1[C@@H](OC(=O)c2ccccc2)C[C@@H]2CC[C@H]1N2C			male Sprague-Dawley rat, plasma	intraperitoneal, 10 mg/kg, 1 h	concentration	310 ng/mL
CN(C)[C@H]1C[C@@]23CC[C@@]4(O2)C(=CC[C@]2(C)C(c5ccc6ccncc6c5)=CC[C@H]24)C=C3[C@@H](O)[C@@H]1O	human PBMC	cell growth or viability, flow cytometry			CC50	100 µM
O=C(O)C(F)(F)C(F)(F)C(F)(F)C(F)(F)C(F)(F)C(F)(F)C(F)(F)F	Solute carrier family 22 member 6 (SLC22A6, Homo sapiens, UniProt Q4U2R8)	transporter uptake, substrate	HEK293	2.5 min, pH 7.4	Km	65.8 µM
O=C(Nc1cccnn1)N1CCN([C@@H]2CCOc3cc(C(F)(F)F)ccc32)CC1			male Sprague-Dawley rat, brain	oral, 1 mg/kg, 4 h	concentration	438 ng/g
